Test results from ChEMBL document CHEMBL2062469, “1-(2-Mercaptobenzenesulfonyl)-3-hydroxyguanidines--novel potent antiproliferatives, synthesis and in vitro biological activity” (2012).

Tests used:
Assay type in all cases: functional
K562 = experiment: Cytostatic activity against human K562 cells
In short: (§1)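 NCI-60 human tumor cell line screen run by the US National Cancer Institute under the NIH Developmental Therapeutics Program protocol. A single-dose prescreen at 10 µM came first. Selected compounds then went into the 5-dose assay. Cytostatic activity is reported as GI50 (µM).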

SF-268 = experiment: Cytostatic activity against human SF268 cells; in short: as §1
SK-MEL-2 = experiment: Cytostatic activity against human SK-MEL-2 cells; in short: as §1
SF-295 = experiment: Cytostatic activity against human SF295 cells; in short: as §1
EKVX = experiment: Cytostatic activity against human EKVX cells; in short: as §1
LOX IMVI = experiment: Cytostatic activity against human LOXIMVI cells; in short: as §1
SK-MEL-5 = experiment: Cytostatic activity against human SK-MEL-5 cells; in short: as §1
A498 = experiment: Cytostatic activity against human A498 cells; in short: as §1
SK-MEL-28 = experiment: Cytostatic activity against human SK-MEL-28 cells; in short: as §1
HOP-92 = experiment: Cytostatic activity against human HOP92 cells; in short: as §1
SN12C = experiment: Cytostatic activity against human SN12C cells; in short: as §1
UACC-62 = experiment: Cytostatic activity against human UACC62 cells
In short: (§2)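 Human tumour cell lines from the NCI-60 panel, tested at the US National Cancer Institute under the NIH Developmental Therapeutics Program protocol. A single-dose prescreen at 10 µM came first. Selected compounds then went to a 5-dose assay, which gave GI50 and TGI values in µM.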

OVCAR-3 = experiment: Cytostatic activity against human OVCAR3 cells; in short: as §1
Hs-578T = experiment: Cytostatic activity against human Hs 578T cells; in short: as §1
U-251 = experiment: Cytostatic activity against human U251 cells; in short: as §2
MCF7 = experiment: Cytostatic activity against human MCF7 cells; in short: as §1
PC-3 = experiment: Cytostatic activity against human PC3 cells; in short: as §1
NCI-H522 = experiment: Cytostatic activity against human NCI-H522 cells; in short: as §1
MDA-MB-468 = experiment: Cytostatic activity against human MDA-MB-468 cells; in short: as §1
MOLT-4 = experiment: Cytostatic activity against human MOLT4 cells; in short: as §1
KM12 = experiment: Cytostatic activity against human KM12 cells; in short: as §1
SW-620 = experiment: Cytostatic activity against human SW620 cells; in short: as §2
786-0 = experiment: Cytostatic activity against human 786-0 cells; in short: as §1
IGROV-1 = experiment: Cytostatic activity against human IGROV1 cells; in short: as §1
SF-539 = experiment: Cytostatic activity against human SF539 cells; in short: as §1
HT-29 = experiment: Cytostatic activity against human HT-29 cells; in short: as §1
MDA-MB-435 = experiment: Cytostatic activity against human MDA-MB-435 cells; in short: as §1
HOP-62 = experiment: Cytostatic activity against human HOP62 cells; in short: as §1
M14 = experiment: Cytostatic activity against human M14 cells; in short: as §1

Q: `N=C(NO)NS(=O)(=O)c1cc(-c2nc(-c3ccccc3)no2)c(Cl)cc1SCc1ccccc1` was tested. Which GI50 (K562) did it give?
A: 1870 nM

Q: What about the TGI (K562) of the same compound?
A: 4740 nM

Q: What about the GI50 (SF-268) of the same compound?
A: 1740 nM

Q: And the TGI (SF-268)?
A: 3950 nM

Q: And the GI50 (SK-MEL-2)?
A: 1960 nM

Q: And the TGI (SK-MEL-2)?
A: 4030 nM

Q: What about the GI50 (SF-295) of the same compound?
A: 2050 nM

Q: And the TGI (SF-295)?
A: 5790 nM

Q: And the GI50 (EKVX)?
A: 1360 nM

Q: What about the TGI (EKVX) of the same compound?
A: 2710 nM

Q: And the GI50 (LOX IMVI)?
A: 1630 nM

Q: What about the TGI (LOX IMVI) of the same compound?
A: 4090 nM

Q: And the GI50 (SK-MEL-5)?
A: 1480 nM

Q: What about the TGI (SK-MEL-5) of the same compound?
A: 2860 nM

Q: What about the GI50 (A498) of the same compound?
A: 2570 nM

Q: What about the TGI (A498) of the same compound?
A: 7850 nM

Q: And the GI50 (SK-MEL-28)?
A: 1710 nM

Q: What about the TGI (SK-MEL-28) of the same compound?
A: 3460 nM

Q: And the GI50 (HOP-92)?
A: 1990 nM

Q: And the TGI (HOP-92)?
A: 9010 nM

Q: And the GI50 (SN12C)?
A: 1530 nM

Q: What about the TGI (SN12C) of the same compound?
A: 3270 nM

Q: And the GI50 (UACC-62)?
A: 1840 nM

Q: And the TGI (UACC-62)?
A: 3830 nM

Q: What about the GI50 (OVCAR-3) of the same compound?
A: 1690 nM

Q: And the TGI (OVCAR-3)?
A: 3120 nM

Q: And the GI50 (Hs-578T)?
A: 2550 nM

Q: What about the TGI (Hs-578T) of the same compound?
A: 6360 nM

Q: What about the GI50 (U-251) of the same compound?
A: 1360 nM

Q: What about the TGI (U-251) of the same compound?
A: 2840 nM

Q: What about the GI50 (MCF7) of the same compound?
A: 1450 nM

Q: And the TGI (MCF7)?
A: 2970 nM

Q: What about the GI50 (PC-3) of the same compound?
A: 1790 nM

Q: What about the TGI (PC-3) of the same compound?
A: 3880 nM

Q: What about the GI50 (NCI-H522) of the same compound?
A: 1320 nM

Q: And the TGI (NCI-H522)?
A: 2970 nM

Q: And the GI50 (MDA-MB-468)?
A: 1560 nM

Q: What about the TGI (MDA-MB-468) of the same compound?
A: 3040 nM

Q: And the GI50 (MOLT-4)?
A: 1450 nM

Q: And the TGI (MOLT-4)?
A: 3740 nM

Q: And the GI50 (KM12)?
A: 1770 nM

Q: And the TGI (KM12)?
A: 3550 nM

Q: And the GI50 (SW-620)?
A: 1680 nM

Q: And the TGI (SW-620)?
A: 3210 nM

Q: What about the GI50 (786-0) of the same compound?
A: 2750 nM

Q: And the TGI (786-0)?
A: 7060 nM

Q: And the GI50 (IGROV-1)?
A: 2380 nM

Q: And the TGI (IGROV-1)?
A: 7530 nM

Q: What about the GI50 (SF-539) of the same compound?
A: 2720 nM

Q: What about the TGI (SF-539) of the same compound?
A: 6440 nM

Q: What about the GI50 (HT-29) of the same compound?
A: 1900 nM

Q: What about the TGI (HT-29) of the same compound?
A: 3490 nM

Q: And the GI50 (MDA-MB-435)?
A: 1510 nM

Q: And the TGI (MDA-MB-435)?
A: 3080 nM

Q: And the GI50 (HOP-62)?
A: 2230 nM

Q: And the TGI (HOP-62)?
A: 5120 nM

Q: And the GI50 (M14)?
A: 2150 nM
